In ChEMBL document CHEMBL4665845, “CRISPR-Cas9 Genome-Wide Knockout Screen Identifies Mechanism of Selective Activity of Dehydrofalcarinol in Mesenchymal Stem-like Triple-Negative Breast Cancer Cells” (2020):
Active and inactive are the calls of the source. The rule behind the calls is not given here.

Columns and labels:
[1] = tested on: MDA-MB-231; assay: Growth inhibition of human MDA-MB-231 cells after 48 hrs by SRB assay; format: functional
In short: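 Cells were exposed to compound for 48 h, and growth was read by sulforhodamine B staining. TGI (total growth inhibition concentration, μM) was taken from concentration–response curves, n = 3, means ± SEM. MDA-MB-231 cells were grown in IMEM with 10% FBS at 37 °C in 5% CO2.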

[2] = tested on: MDA-MB-157; assay: Growth inhibition of human MDA-MB-157 cells after 48 hrs by SRB assay; format: functional
[3] = tested on: BT-549; assay: Growth inhibition of human BT-549 cells after 48 hrs by SRB assay; format: functional
[4] = tested on: HCC1806; assay: Growth inhibition of human HCC1806 cells after 48 hrs by SRB assay; format: functional
[5] = tested on: MDA-MB-468; assay: Growth inhibition of human MDA-MB-468 cells after 48 hrs by SRB assay; format: functional
[6] = tested on: MDA-MB-453; assay: Growth inhibition of human MDA-MB-453 cells after 48 hrs by SRB assay; format: functional
[7] = organism: Homo sapiens; assay: Selectivity index, ratio of LC50 for growth inhibitor of human MDA-MB-157 to LC50 for growth inhibitor of human MDA-MB-231; format: functional
In short: (§1)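 Selectivity index is the LC50 of the named TNBC line divided by the LC50 in MDA-MB-231 cells.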

[8] = organism: Homo sapiens; assay: Selectivity index, ratio of LC50 for growth inhibitor of human BT-549 to LC50 for growth inhibitor of human MDA-MB-231; format: functional; in short: as §1
[9] = organism: Homo sapiens; assay: Selectivity index, ratio of LC50 for growth inhibitor of human […] to LC50 for growth inhibitor of human MDA-MB-231; format: functional; in short: as §1
[10] = organism: Homo sapiens; assay: Selectivity index, ratio of LC50 for growth inhibitor of human MDA-MB-468 to LC50 for growth inhibitor of human MDA-MB-231; format: functional; in short: as §1
[11] = organism: Homo sapiens; assay: Selectivity index, ratio of LC50 for growth inhibitor of human MDA-MB-453 to LC50 for growth inhibitor of human MDA-MB-231; format: functional; in short: as §1
[12] = organism: Homo sapiens; assay: Selectivity index, ratio of TGI for growth inhibitor of human BT-549 to TGI for growth inhibitor of human MDA-MB-231; format: functional
[13] = tested on: MDA-MB-231; assay: Cytotoxicity against human MDA-MB-231 cells assessed as reduction in cell viability at 0.03 to 3 uM after 48 hrs by SRB assay; format: functional, cell-based; details: dose microM 0.03-3, time 48.0 hrs
[14] = tested on: MDA-MB-453; assay: Cytotoxicity against human MDA-MB-453 cells assessed as reduction in cell viability at 0.03 to 3 uM after 48 hrs by SRB assay; format: functional, cell-based; details: dose microM 0.03-3, time 48.0 hrs
[15] = read-out: LC50 (the source's name)

`C=CCCCC/C=C\CC#CC#C[C@@H](O)C=C` was tested, and the GI50 [1] was 74 nM, the TGI [1] was 120 nM and the CC50 [1, 15] was 210 nM. It also gave a GI50 [2] of 190 nM, a TGI [2] of 300 nM and a CC50 [2, 15] of 510 nM. The GI50 [3] was 390 nM, the TGI [3] was 850 nM and the CC50 [3, 15] was 1900 nM. For the same compound, the GI50 [4] was 390 nM, the TGI [4] was 880 nM and the CC50 [4, 15] was 1900 nM. It also gave a GI50 [5] of 1300 nM, a TGI [5] of 3100 nM and a CC50 [5, 15] of 5400 nM. It also gave a GI50 [6] of 1700 nM, a TGI [6] of 5100 nM and a CC50 [6, 15] of 9800 nM. The RatioLC50 [7] was 2.4, the RatioLC50 [8] was 9 and the RatioLC50 [9] was 9. It also gave a RatioLC50 [10] of 26, a RatioLC50 [11] of 47 and a Selectivity Index [12] of 4.7.
`O=C(Nc1ccccc1)c1cc([N+](=O)[O-])ccc1Cl` was tested, and the Activity [13] was “inactive” and the Activity [14] was “inactive”.
`C=CCCCCC(O)/C=C/C#CC#C[C@@H](O)C=C` (mixture of isomers) showed a TGI [1] of 360 nM, a TGI [3] of 4200 nM and a Selectivity Index [12] of 12.
Compound `C=C[C@@H](O)C#CC#C[C@@H](O)/C=C\CCCCCCC` [FALCARINDIOL] has a TGI [1] of 6000 nM, a TGI [3] of 9000 nM and a Selectivity Index [12] of 1.5.
`C=CCCCCC/C=C\CC#CC#CC(O)CC` (stereo not drawn) was tested, and the TGI [1] was 3300 nM, the TGI [3] was 7000 nM and the Selectivity Index [12] was 2.1.
`C=CCCC/C=C\CC#CC#CC(O)C=C` (mixture of isomers) gave a TGI [1] of 490 nM, a TGI [3] of 2400 nM and a Selectivity Index [12] of 4.9.
For `C=CCCCCCC(O)/C=C/C#CC#C[C@@H](O)C=C` (single isomer, unassigned) [DENDROARBOREOL B], the TGI [1] was 160 nM, the TGI [3] was 1100 nM and the Selectivity Index [12] was 6.9.
In the case of `CN(CCOc1ccc(CC2SC(=O)NC2=O)cc1)c1ccccn1` (stereo not drawn), the Activity [13] is reported as “inactive” and the Activity [14] is reported as “inactive”.
